FID counter: counter-screen for HCV NS3 helicase inhibitors: DNA intercalator displacement | DNA fluorescent intercalator displacement, fluorescence | inhibition, % at 7.9 µM | 290,000 compounds, 0.17% hits; in the data active = inhibition above about 37%;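 note: 0% = vehicle and 100% = reference compound; higher means more ethidium bromide displaced from hairpin DNA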
EBNA-1 inh: blocks EBNA-1 binding to DNA; EBNA-1 DNA binding, fluorescence polarization; inhibition, % at 14.8 µM; 300,000 compounds, 0.34% hits; AID 1950; in the data active = inhibition above about 28%
NS3 helicase inh: HCV NS3 helicase inhibition; NS3 helicase DNA unwinding, Cy5 molecular beacon fluorescence; 290,000 compounds, 0.56% hits; inhibition, % at 10.9 µM; AID 1800;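 active = inhibition above the mean of all tested compounds plus 3 SD, set per campaign, cut at about 35% in these data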;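 note: 0% = DMSO wells and 100% = thioflavine S control wells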
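Measured by: Cy5 fluorescence, 0 and 60 min reads / Assay system: NS3 helicase fragment of HCV / Control set: low DMSO, high thioflavine S at 110 µM / Times: 1 h reaction at 25 °C, ATP-initiated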
GRIN3A LBD mod: modulators (binders) of human NR3A ligand-binding domain. NR3A LBD differential scanning fluorimetry, Tm shift; 0% = protein alone, 100% = glycine-bound protein. Tm shift relative to glycine control, % at 25 µM. AID 1259313. 340,000 compounds, 2.5% hits;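 active = melting temperature shift of at least 10% of the positive control shift, at one fixed dose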
FGF22 binding: FGF22 (human) thermal shift binding | Q9HCT0 | recombinant FGF22 thermal shift, SYPRO orange fluorescence; percent of sucrose octasulfate shift, DMSO zero | activity (Tm shift, normalised), % at 9.99 µM | 340,000 compounds, 1.5% hits;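 active = mean Tm shift, scaled 0 neutral to 100 positive control, at about 1.3% or above, every replicate too, limit read from the data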
Target sequence (Q9HCT0 whole entry, looked up): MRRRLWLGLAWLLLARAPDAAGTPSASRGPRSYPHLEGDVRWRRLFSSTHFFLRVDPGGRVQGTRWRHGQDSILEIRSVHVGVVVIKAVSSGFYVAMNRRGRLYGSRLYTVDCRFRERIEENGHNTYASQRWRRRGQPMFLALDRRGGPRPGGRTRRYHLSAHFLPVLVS
ZTA counter: ZTA (EBV) inhibition in EBNA-1 counter-screen; P03206; ZTA-DNA binding, fluorescence polarization; inhibition, % at 11 µM; 320,000 compounds, 0.15% hits; AID 2234; in the data active = inhibition above about 33%
Target sequence (P03206 whole entry, looked up): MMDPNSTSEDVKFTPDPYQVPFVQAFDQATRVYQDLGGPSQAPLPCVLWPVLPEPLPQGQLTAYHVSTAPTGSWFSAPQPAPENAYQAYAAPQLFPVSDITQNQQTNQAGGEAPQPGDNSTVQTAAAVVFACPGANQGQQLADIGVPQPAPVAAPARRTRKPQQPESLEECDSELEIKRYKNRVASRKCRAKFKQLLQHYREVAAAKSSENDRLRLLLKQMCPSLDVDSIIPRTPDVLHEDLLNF
The depositor's hits bear a star; x = no result given. In the library only some 3.6% were active in any assay of this set; here they are far more common.

SMILES	FID counter	EBNA-1 inh	NS3 helicase inh	GRIN3A LBD mod	FGF22 binding	ZTA counter
O=C(N/N=C\c1cn(-c2ccccc2)nc1-c1ccccc1)c1ccc2c(c1)OCO2	-9	-3	4	3	x	-5
O=C(C[C@H]1C[C@H]2c3cc(NS(=O)(=O)c4ccc(F)cc4)ccc3O[C@H]2[C@@H](CO)O1)NCC(F)(F)F	x	x	x	x	0	x
COc1ccc(OC)c(-c2csc(NC(=O)Cc3cc(OC)c(OC)c(OC)c3)n2)c1	-33	-6	-18	-3	0	-6
CC(OC(=O)C1=COCCO1)C(=O)NC1(C#N)CCCCC1 (stereo not given)	x	x	x	11*	0	x
C[C@@H]1CCCCO[C@H](CN(C)S(=O)(=O)c2cn(C)cn2)[C@@H](C)CN([C@@H](C)CO)C(=O)c2cc(NC(=O)Cc3ccccc3)ccc2O1	x	x	x	x	0	x
CC(C)NC(=O)N1[C@H](CO)[C@@H](c2ccccc2)C12CN(Cc1ccccc1)C2	x	x	x	x	0	x
Cc1cccc(NC(=O)CN2C(=O)S/C(=C\c3cccn3-c3cccc(C(=O)O)c3)C2=O)c1	-15	6	23	-11	43*	-3
Cc1oc(-c2ccccc2)cc1C(=O)Nc1ccc2ccccc2c1	6	3	12	15*	x	-8
C#CCOCCOCCOCCNc1nc(N2CCN(C(=O)[C@H](CCCCN)n3cc([C@@H](N)CC(C)C)nn3)CC2)nc(N2CCN(C(=O)[C@H](Cc3cc4ccccc4[nH]3)n3cc([C@@H](N)Cc4ccc(O)cc4)nn3)CC2)n1	76*	3	-44	0	x	-6
O=C(NCC1OCCc2ccccc21)c1ccc(NC(=O)c2ccccc2Cl)cc1 (stereo not given)	-17	24	-2	10	x	4
CN1C(=O)N(C)c2cccc3cccc1c23	-8	-7	4	-1	0	-2
O=C(NC1=NCCS1)c1ccc(Cl)c(S(=O)(=O)N2CCCC2)c1	-7	17	8	-2	43*	23
Cc1nnc(NC(=O)c2cc3n(n2)C(C(F)(F)F)CC(C2CC2)N3)s1 (stereo not given)	-5	-11	-5	0	x	-6
CO[C@H]1CN(C)C(=O)c2cc(NC(C)=O)ccc2OC[C@H](C)N(C(=O)C2CC2)C[C@@H]1C	x	x	x	x	0	x
c1ccc2c(c1)CCN(C1=Nc3cccc4cccc1c34)C2	1	x	0	-1	43*	x
O=C(O)CN1C(=O)CSC1=S	-8	x	8	1	0	x
Cc1cc(C)c2cc(C#N)c(SCC(=O)NCC3CCCO3)nc2c1 (stereo not given)	-6	5	13	-1	x	11
CCCCC(=O)Nc1c(C)cc(C)cc1Cl	-11	-9	24	14*	x	4
CO[C@H]1CN(C)C(=O)c2ccc(NC(=O)NC(C)C)cc2OC[C@@H](C)N(C(=O)CC2CC2)C[C@H]1C	x	x	x	x	0	x
Cc1ccc(S(=O)(=O)Nc2cccc3c2O[C@@H](CN(C)C)[C@@H](C)CN([C@H](C)CO)C3=O)cc1	x	x	x	x	0	x
O=C(NNC(=O)c1cccs1)Nc1cccc(Cl)c1	0	-12	5	1	x	-25
CCCN1C(=O)S/C(=C\c2ccc(N3CCOCC3)o2)C1=O	-32	-3	16	0	43*	2
C/C=C/c1ccc2c(c1)O[C@@H](CN(C)C(=O)C1CCOCC1)[C@H](C)CN([C@@H](C)CO)S2(=O)=O	x	x	x	x	0	x
O=C(C[C@H]1CC[C@@H]2[C@H](COC[C@@H](O)CN2C(=O)Nc2ccc(F)cc2)O1)NC1CCC1	x	x	x	x	0	x
COc1ccc(O)c(-c2cc(-c3cccc(Br)c3)n[nH]2)c1	7	7	-17	16*	x	2
SMILES	FID counter	EBNA-1 inh	NS3 helicase inh	GRIN3A LBD mod	FGF22 binding	ZTA counter
CNC(=S)N(Cc1ccc(OC)cc1)C1CC(=O)N(c2ccc(Cl)cc2)C1=O (stereo not given)	-4	0	-22	32*	x	-11
O=C(C[C@@H]1CC[C@@H]2[C@H](COC[C@H](O)CN2Cc2cc(F)cc(F)c2)O1)NC1CCCC1	x	x	x	x	0	x
Cc1ccc(NC(=O)c2ccccc2OCC(=O)c2ccccc2)cc1	4	-2	-12	10*	x	7
Cc1ccc(NS(=O)(=O)c2ccc(Cl)c(N=Nc3c(O)[nH]c(=O)[nH]c3=O)c2)cc1Cl	x	x	x	11*	0	x
COc1ccc(NC(=O)C2=C(C)NC(=O)NC2c2cccs2)c(OC)c1 (stereo not given)	-7	6	-6	-2	44*	3
COc1cccc(NC(=O)N[C@@H]2C=C[C@H](CC(=O)Nc3ccc(-c4ccccc4)cc3)O[C@@H]2CO)c1	x	x	x	x	0	x
COc1ccc(C(=O)NCc2nnc(SCC(=O)N3CCC(C)CC3)o2)cc1	-15	3	-1	-3	44*	4
COc1ccc(-c2cn(CCc3c[nH]c4ccccc34)nn2)cc1	-18	15	-32	19*	1	-7
CC(=O)c1cccc(NC(=O)Nc2ccc3c(c2)OCO3)c1	-9	x	17	13*	0	x
O=[N+]([O-])c1ccc(NC(=S)NCc2ccc(F)cc2)cc1	9	-6	2	7	0	0
Nc1ccc2nc(-c3ccccc3)[nH]c2c1	11	-4	-38	-5	x	15
O=C(N/N=C\c1ccccc1OCc1ccccc1)c1ccco1	-20	7	-11	0	43*	2
CC1CCN(CC(=O)Nc2ccc(S(=O)(=O)N3CCC(C)CC3)cc2)CC1	25	5	-23	-3	0	7
COc1ccc(C(Nc2ccccn2)c2c(NC(=O)c3ccco3)sc(C)c2C)cc1OC (stereo not given)	-14	-3	-3	-4	44*	0
Cc1noc(C)c1NC(=O)Nc1cccc2c1O[C@H](CN(C)Cc1ccncc1)[C@@H](C)CN([C@H](C)CO)C2=O	x	x	x	x	0	x
C[C@@H]1CN([C@@H](C)CO)C(=O)c2cc(NC(=O)CCCN(C)C)ccc2O[C@@H](C)CCCCO[C@@H]1CN(C)C(=O)Cc1ccccc1	x	x	x	x	0	x
CCC(=O)N(C)C[C@H]1Oc2cc(-c3ccccc3)ccc2S(=O)(=O)N([C@H](C)CO)C[C@H]1C	x	x	x	x	0	x
CCOC(=O)c1c(NC(=O)Cn2ccsc2=N)sc(C)c1C	23	2	-11	-1	43*	-10
COc1c(/C=C2\SC(=Nc3ccccc3Cl)NC2=O)cccc1[N+](=O)[O-]	-9	2	27	-3	0	-3
CCOC(=O)c1cnc(SC)nc1Sc1ccccc1Cl	-9	2	-8	20*	x	4
CC(=O)OC1CCC2(C)C3CCC4(C)C(C(C)=O)CCC4C3CC3OC32C1 (stereo not given)	x	x	x	-7	43*	x
Cc1cc(C(F)(F)F)c(C#N)c(SCC(=O)Nc2nc3cc(Br)ccc3s2)n1	-5	-5	12	30*	1	4

Bioassay records: PubChem BioAssay, several laboratories
